Active and inactive are the calls of the source. No cut-off for these calls is given here.
Key:
D(2) dopamine receptor [1] = target: T1, D(2) dopamine receptor (Homo sapiens, UniProt P14416); test: Displacement of [3H]-YM-09151-2 from dopamine D2 receptor (unknown origin) in sheep brain striatum membranes after 2 hrs by scintillation counting; type: cell membranes; settings: Ovis aries (sheep)
In short: (§1)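 Sheep striatal membranes (50 mM Tris-HCl pH 7.4, protease inhibitors; 0.2 mg protein/mL) incubated 2 h at room temperature in Tris-HCl with 10 mM MgCl2, 0.8 nM free [3H]YM-09151-2 and rising ligand concentrations; nonspecific binding with 30 μM dopamine. Filtration on PEI-soaked GF/C, scintillation counting; fitted to two-state dimer model. Lines 5 and 6: membranes preincubated 1 h with the named TAT-TM6 peptide first.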

D(2) dopamine receptor [2] = target: T1, D(2) dopamine receptor; test: Antagonist activity at human dopamine D2 receptor expressed in CHO cells co-expressing A2A receptor assessed as reduction in sumanirole-induced response at 0.5 uM after 90 mins by DMR analysis; type: cell-based
In short: (§2)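 CHO cells stably co-expressing human A2AR and D2R, seeded 7,000/well 24 h before assay (70–80% confluent). Washed into assay buffer (medium, 20 mM HEPES pH 7.15, 0.1% DMSO, 0.1% BSA), equilibrated 2 h at 24°C; 10 min baseline, antagonist added and read 30 min, then sumanirole (100 nM solution) added and DMR wavelength shift (pm) recorded ≥90 min; expressed as % maximal sumanirole effect.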

D(2) dopamine receptor [3] = target: T1, D(2) dopamine receptor; settings: CHO, 1 uM
D(2) dopamine receptor [4] = target: T1, D(2) dopamine receptor; test: Displacement of [3H]-YM-09151-2 from dopamine D2 receptor (unknown origin) in sheep brain striatum membranes preincubated with TAT-TM6 D2R peptide for 1 h before addition of compound and radioligand and measured after 2 hrs by scintillation counting; type: cell membranes; in short: as §1
D(2) dopamine receptor [5] = target: T1, D(2) dopamine receptor; test: Displacement of [3H]-YM-09151-2 from dopamine D2 receptor (unknown origin) in sheep brain striatum membranes preincubated with TAT-TM6 A2AR peptide for 1 h before addition of compound and radioligand and measured after 2 hrs by scintillation counting; type: cell membranes; in short: as §1
D(2) dopamine receptor [6] = target: T1, D(2) dopamine receptor; test: Antagonist activity at human dopamine D2 receptor expressed in CHO cells co-expressing A2A receptor assessed as reduction in sumanirole-induced response after 90 mins by DMR analysis; type: cell-based; in short: as §2
D(2) dopamine receptor [7] = target: T1, D(2) dopamine receptor; test: Binding affinity to human dopamine D2 receptor transfected in HEK293 cells co-expressing nYFP (1 to 155 residues) and cYFP (156 to 238 residues) at 100 nM after 10 mins by fluorescence complementation assay; type: cell-based
In short: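 HEK-293T cells transiently co-transfected (lipofectamine) with D2R-nYFP and D2R-cYFP; after 48 h, cells in HBSS with 0.1% glucose (20 μg protein, 50,000 cells/well) treated with 100 nM ligand or HBSS for 10 min. Fluorescence read at 530 nm emission, 400 nm excitation; background from cells lacking fusion proteins subtracted.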

T1 sequence (P14416 whole entry): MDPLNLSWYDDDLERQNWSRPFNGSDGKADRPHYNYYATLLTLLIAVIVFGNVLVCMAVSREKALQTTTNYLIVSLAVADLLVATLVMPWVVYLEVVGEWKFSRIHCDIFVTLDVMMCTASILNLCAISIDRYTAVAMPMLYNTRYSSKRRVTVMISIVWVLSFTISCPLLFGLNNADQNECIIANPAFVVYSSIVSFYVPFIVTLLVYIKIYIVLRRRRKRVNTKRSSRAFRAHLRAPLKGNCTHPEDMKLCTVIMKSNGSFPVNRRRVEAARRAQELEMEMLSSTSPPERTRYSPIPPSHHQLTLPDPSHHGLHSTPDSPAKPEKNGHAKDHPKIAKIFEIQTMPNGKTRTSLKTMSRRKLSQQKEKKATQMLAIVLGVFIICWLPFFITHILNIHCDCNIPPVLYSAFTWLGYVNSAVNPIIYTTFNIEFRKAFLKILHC

SMILES	K (D(2) dopamine receptor [1])	inhibition (D(2) dopamine receptor [2])	inhibition (D(2) dopamine receptor [3])	K (D(2) dopamine receptor [4])	K (D(2) dopamine receptor [5])	IC50 (D(2) dopamine receptor [6])	Activity (D(2) dopamine receptor [7])
COC(=O)CN(CC(=O)NCCCOCCOCCOCCCNC(=O)CCC(=O)Nc1ccc(CCN2CN(c3ccccc3)C3(CCN(CCCC(=O)c4ccc(F)cc4)CC3)C2=O)cc1)CC(=O)NCCCOCCOCCOCCCNC(=O)CCC(=O)Nc1ccc(CCN2CN(c3ccccc3)C3(CCN(CCCC(=O)c4ccc(F)cc4)CC3)C2=O)cc1	0.07 nM	Active	–	–	–	–	–
O=C(O)CCC(=O)Nc1ccc(CCN2CN(c3ccccc3)C3(CCN(CCCC(=O)c4ccc(F)cc4)CC3)C2=O)cc1	0.7 nM	–	–	–	–	–	–
COC(=O)CN(CC(=O)NCCCOCCOCCOCCCNC(C)=O)CC(=O)NCCCOCCOCCOCCCNC(=O)CCC(=O)Nc1ccc(CCN2CN(c3ccccc3)C3(CCN(CCCC(=O)c4ccc(F)cc4)CC3)C2=O)cc1	1.5 nM	–	–	–	–	–	–
O=C(CCCN1CCC2(CC1)C(=O)NCN2c1ccccc1)c1ccc(F)cc1	–	–	Active	–	–	–	–
COC(=O)CN(CC(=O)NCCOCCOCCNC(=O)CCC(=O)Nc1ccc(CCN2CN(c3ccccc3)C3(CCN(CCCC(=O)c4ccc(F)cc4)CC3)C2=O)cc1)CC(=O)NCCOCCOCCNC(=O)CCC(=O)Nc1ccc(CCN2CN(c3ccccc3)C3(CCN(CCCC(=O)c4ccc(F)cc4)CC3)C2=O)cc1	0.021 nM	Active	–	1.1 nM	0.05 nM	15 nM	inactive
COC(=O)CN(CC(=O)NCCOCCOCCNC(C)=O)CC(=O)NCCOCCOCCNC(=O)CCC(=O)Nc1ccc(CCN2CN(c3ccccc3)C3(CCN(CCCC(=O)c4ccc(F)cc4)CC3)C2=O)cc1	0.77 nM	–	–	0.8 nM	0.8 nM	280 nM	inactive
